Measured values: article PMC5515376 (Nature, 2016)
Where two headings read alike, the source gives them in different places.

Tests used:
[1] = test system: P. falciparum Dd2; assay: In vitro P. falciparum blood-stage growth inhibition assay; type: cell-based, Plasmodium falciparum
[2] = test system: P. falciparum 3D7 stage IV–V gametocytes; assay: In vitro transmission-blocking assay; type: cell-based, Plasmodium falciparum
Procedure, shortened: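 3D7 cultures were treated 3 days with 50 mM N-acetyl-D-glucosamine to remove asexual parasites. Stage IV–V gametocytes were then isolated on a discontinuous Percoll gradient. Gametocytes (1.0 × 10^5 per well) were incubated with compound for 72 h. Viability was measured by CellTiter-Glo luminescence.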

[3] = test system: parasite cytosolic Na^+ concentration; assay: Parasite cytosolic Na+ concentration measurement; type: cell-based, Plasmodium falciparum; conditions: after treatment
[4] = test system: Mammalian cells (HepG2, A549, and HEK293); assay: Mammalian cell cytotoxicity; type: cell-based; conditions: initial characterization
Procedure, shortened: (§1)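 HepG2, A549 or HEK293 cells were grown in DMEM with 10% FBS and 1% antibiotic–antimycotic and tested mycoplasma-free. Cells (1 × 10^6) were seeded one day before treatment. They were exposed to ascending compound doses for 72 h, and viability was read by CellTiter-Glo.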

[5] = test system: P. falciparum NITD609^R; assay: Blood-stage growth inhibition, P. falciparum NITD609^R strain; type: cell-based, Plasmodium falciparum
Procedure, shortened: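 Asexual blood-stage parasites were cultured to 3–8% parasitaemia, counted on Giemsa smears, and diluted in medium to 2.0% parasitaemia and 2.0% haematocrit. This suspension was added to compound dispensed from DMSO, giving a final 1% parasitaemia and 1% haematocrit, with mefloquine as control. Plates were incubated for 72 h at 37 °C. Growth was read by SYBR Green I fluorescence in Tris/EDTA/saponin/Triton X-100 lysis buffer.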

[6] = Solubility assay in PBS; type: physicochemical; conditions: for PBS solubility: PBS pH 7.4 with 1% DMSO
Procedure, shortened: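 Compound was prepared at 100 µM in triplicate, both in 100% DMSO and in PBS pH 7.4 with 1% DMSO. Samples were shaken at 750 r.p.m. for 18 h at room temperature. Analysis was by UPLC–MS with single-ion detection. PBS response was fitted to a two-point calibration built from the DMSO samples.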

[7] = target: hERG channel (Homo sapiens, UniProt Q12809); assay: hERG channel inhibition assay; type: cell-based; conditions: read-out: hERG IC50; IKr
Chain of hERG channel (Q12809 whole entry): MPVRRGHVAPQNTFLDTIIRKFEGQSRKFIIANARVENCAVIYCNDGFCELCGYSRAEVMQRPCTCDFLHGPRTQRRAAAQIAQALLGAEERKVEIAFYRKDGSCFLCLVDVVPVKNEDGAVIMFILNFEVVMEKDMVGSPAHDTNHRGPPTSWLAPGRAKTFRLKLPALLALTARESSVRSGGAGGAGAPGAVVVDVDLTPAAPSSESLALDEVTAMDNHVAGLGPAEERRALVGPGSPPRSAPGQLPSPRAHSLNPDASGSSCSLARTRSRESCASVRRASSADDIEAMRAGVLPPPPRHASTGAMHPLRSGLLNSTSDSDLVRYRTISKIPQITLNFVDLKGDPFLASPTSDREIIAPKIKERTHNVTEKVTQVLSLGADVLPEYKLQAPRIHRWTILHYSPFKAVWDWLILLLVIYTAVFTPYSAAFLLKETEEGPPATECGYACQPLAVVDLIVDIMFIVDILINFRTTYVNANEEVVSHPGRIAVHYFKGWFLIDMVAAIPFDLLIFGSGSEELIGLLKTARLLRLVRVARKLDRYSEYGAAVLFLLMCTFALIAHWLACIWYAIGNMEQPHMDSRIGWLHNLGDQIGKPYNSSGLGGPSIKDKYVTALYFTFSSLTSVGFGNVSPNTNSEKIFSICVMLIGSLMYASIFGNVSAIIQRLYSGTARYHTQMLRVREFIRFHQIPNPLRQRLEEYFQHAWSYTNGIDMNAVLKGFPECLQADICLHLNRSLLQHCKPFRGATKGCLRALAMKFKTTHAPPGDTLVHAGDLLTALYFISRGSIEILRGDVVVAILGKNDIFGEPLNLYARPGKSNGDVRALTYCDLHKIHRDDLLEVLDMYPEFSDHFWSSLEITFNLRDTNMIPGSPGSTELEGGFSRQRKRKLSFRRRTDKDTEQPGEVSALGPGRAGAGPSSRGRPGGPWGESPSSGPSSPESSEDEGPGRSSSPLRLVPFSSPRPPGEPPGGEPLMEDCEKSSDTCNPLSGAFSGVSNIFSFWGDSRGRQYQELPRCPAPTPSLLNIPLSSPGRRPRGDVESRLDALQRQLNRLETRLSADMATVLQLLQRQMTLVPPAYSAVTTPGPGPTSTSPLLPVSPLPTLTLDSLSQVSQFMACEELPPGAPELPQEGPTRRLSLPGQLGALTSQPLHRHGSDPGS
Procedure, shortened: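 hERG current was measured in hERG-expressing cell lines by automated patch clamp (QPatch-HTX).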

[8] = test system: HepG2 cell line; assay: Mammalian cell cytotoxicity assay; type: cell-based, human; conditions: for CC50: read-out: HepG2 CC50, 72 h
Procedure, shortened: as §1

[9] = Metabolic stability assay, mouse liver microsomes; type: in vitro ADME
Procedure, shortened: (§2)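 Liver microsomes (0.2 mg ml−1) were incubated with compound (0.5 and 5 µM) plus NADPH for 0, 10 and 90 min. Human microsomes or mouse CD-1 microsomes were used, as named in each line. Compound depletion was measured by LC–MS/MS and used to estimate Km, Vmax and half-life.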

[10] = Plasma protein binding assay; type: in vitro ADME
Procedure, shortened: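 Binding was measured by equilibrium dialysis in a RED device. Compound at 5 µM, in duplicate, was placed in mouse plasma (0.95% acetonitrile, 0.05% DMSO) against PBS pH 7.4. Incubation was 5 h at 37 °C with 350 r.p.m. orbital shaking. Both sides were analysed by UPLC–MS with single-ion detection.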

[11] = Metabolic stability assay, human liver microsomes; type: in vitro ADME
Procedure, shortened: as §2

[12] = Mouse pharmacokinetics assay; type: in vivo; conditions: CD-1 mice; for AUC0-t: t = 24 h; for F: printed in the IV (3) column, PO (10) vs IV (3) mg/kg
Procedure, shortened: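 Female CD-1 mice received single intravenous and oral doses. Parameters were estimated by non-compartmental analysis.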

[13] = test system: P. berghei (ANKA GFP-luc) blood-stage parasites; assay: In vivo P. berghei blood-stage assay; design: species or system Plasmodium berghei; conditions: CD-1 mice; single 100 mg kg^−1 dose; parasites re-emerge very quickly
[14] = test system: P. falciparum (NF54) male and female stage-V gametocytes; assay: Dual gamete formation assay; type: cell-based, Plasmodium falciparum
[15] = test system: P. falciparum (NF54) gametocytes; assay: In vitro transmission-blocking imaging assay; type: cell-based, Plasmodium falciparum
Procedure, shortened: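 Highly synchronous NF54 pf-LUC-GFP gametocytes were induced from a single asexual cycle. They were exposed to 16 compound doses, with final controls of 0.4% DMSO and 5 µM puromycin, for 72 h at 37 °C under 5% CO2/5% O2/90% N2 and 60% humidity. MitoTracker Red CM-H2XRos was then added overnight, and plates were imaged after ≥1 h at room temperature. IC50 came from a 4-parameter variable-slope fit.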

[16] = test system: P. berghei (ANKA) liver stage; assay: In vitro P. berghei liver-stage assay; type: cell-based, Plasmodium berghei; conditions: P. berghei (ANKA), Liver stage
Procedure, shortened: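 HepG2 cells (~17,500 per well, in duplicate) were cultured 18–24 h, then the medium was exchanged and compound added. After 1 h, 4,000 P. berghei ANKA GFP–luc sporozoites per well were added, freshly dissected from A. stephensi mosquitoes. Plates were spun 10 min at 1,000 r.p.m. and incubated 48 h at 37 °C. Parasite load was read by Bright-Glo luminescence.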

[17] = test system: P. falciparum (NF54) liver stage; assay: In vitro P. falciparum liver-stage assay; type: cell-based, Plasmodium falciparum
[18] = read-out: PfDd2 EC50, asexual blood-stage parasites (Dd2), SAR table
[19] = read-out: Pf, Dd2 EC50, blood stage

## COc1ccc(NC(=O)N2CCCCN3[C@H](CN4CCN(C)CC4)[C@H](c4ccc(C#Cc5ccccc5)cc4)[C@@H]3C2)cc1 [BRD6479]
[1]; [18]
  EC50: 158 nM

## COc1ccc(-c2ccccc2[C@H]2[C@@H](C#N)N(C(=O)C3CCCC3)[C@H]2CO)cc1 [BRD0026]
[2]; read-out: EC50, late-sexual blood stages, in vitro
  EC50: 1980 nM
[3]
  Parasite cytosolic Na^+ concentration: rapid increase
[4]
  Cytotoxicity (in words): low cytotoxicity
[5]; relative to Dd2
  Potency against Pf NITD609^R: selectively reduced potency
[5]; strain carrying a point mutation in P. falciparum ATPase4
  EC50: 1770 nM
[6]; initial characterization
  Solubility (in words): good solubility
[1]; read-out: EC50, asexual blood stages, in vitro
  EC50: 346 nM

## COc1ccc(NC(=O)N2CCCCN3[C@H](CN(C)C(C)C)[C@H](c4ccc(C#Cc5ccccc5)cc4)[C@@H]3C2)cc1 [BRD4716]
[1]; [18]
  EC50: 24 nM

## COc1ccc(NC(=O)N2CCCCN3[C@H](CO)[C@H](c4ccc(C#Cc5ccccc5C#N)cc4)[C@@H]3C2)cc1 [BRC4873]
[1]; [18]
  EC50: 261 nM

## COc1ccc(NC(=O)N2CCCCN3[C@H](CN)[C@H](c4ccc(C#Cc5ccccc5)cc4)[C@@H]3C2)cc1 [BRD1095]
[7]
  IC50: 5100 nM
[8]
  CC50: 15600 nM
[9]
  Mouse Clint: < 20 µL/min/mg
[10]
  Mouse Plasma protein binding: 99.3%
[11]
  Human Clint: < 20 µL/min/mg
[6]
  PBS solubility: 25 µM
[12]; IV (3) mg/kg
  AUC0-inf: 14.9 µM·h
  CL: 6.7 mL/min/kg
  MRT0-inf: 39.2 h
  Vss: 16 L/kg
  AUC0-t: 7 ^¶ µM*hr
[12]; PO (10) mg/kg
  Cmax: 600 nM
  T1/2: 28.8 h
  Tmax: 4 h
  AUC0-t: 11.7 ^¶ µM*hr
[12]
  F: 50%
[1]; P. falciparum Dd2
  EC99.9: 60 nM
[1]; [19]
  EC50: 10 nM
[1]; [18]
  EC50: 10 nM

## C[C@H]1[C@H](OC(=O)CCC(=O)O)O[C@@H]2O[C@@]3(C)CC[C@H]4[C@H](C)CC[C@@H]1[C@@]24OO3 [artesunate, reference compound]
[13]
  Effect on parasites: rapid suppression of parasites
[3]
  Parasite cytosolic Na^+ concentration: constant

## COc1ccc(NC(=O)N2CCCN3[C@H](CO)[C@H](c4ccc(C#Cc5ccccc5)cc4)[C@@H]3C2)cc1 [BRD9599]
[1]; [18]
  EC50: 850 nM

## COc1ccc(NC(=O)N2CCCCN3[C@H](CO)[C@H](c4ccc(C#Cc5ccccc5)cc4)[C@@H]3C2)cc1 [BRD3444]
[7]
  IC50: 5200 nM
[2]; P. falciparum (3D7), Gametocyte (IV-V)
  EC50: 663 nM
[14]; read-out: EC50, gamete formation, female (F)
  EC50: 804 nM
[14]; read-out: EC50, gamete formation, male
  EC50: ~1000 nM
[8]; HepG2 cell line
  Cytotoxicity: no significant cytotoxicity
[8]
  CC50: > 50000 nM
[9]
  Mouse Clint: 248 µL/min/mg
[15]; read-out: EC50, early (E, stages I–III) gametocytes
  EC50: 282 nM
[15]; read-out: EC50, late (L, stages IV–V) gametocytes
  EC50: 1440 nM
[16]
  EC50: 140 nM
[10]
  Mouse Plasma protein binding: 99.9%
[11]
  Human Clint: 142 µL/min/mg
[6]
  PBS solubility: < 1 µM
[12]; IV (3) mg/kg
  AUC0-inf: 1.4 µM·h
  CL: 72 mL/min/kg
  MRT0-inf: 2.8 h
  T1/2: 3.7 h
  Vss: 12 L/kg
  AUC0-t: 1.2 ^¶ µM*hr
[12]; PO (10) mg/kg
  AUC0-inf: 4 µM·h
  Cmax: 600 nM
  T1/2: 3.2 h
  Tmax: 0.5 h
  AUC0-t: 4 ^¶ µM*hr
[12]
  F: 86%
[1]; P. falciparum (Dd2), Blood stage
  EC50: 9 nM
[1]; [19]
  EC50: 9 nM
[1]; [18]
  EC50: 11 nM
[1]; three P. falciparum strains
  Potency across P. falciparum Dd2, PfscDHODH and Pf NITD609^R: equipotent
[17]
  EC50: 1310 nM
